In brackets after ≈: the same amount, converted by molar mass. Like-named read-outs stand apart in the source and are kept apart here.
What was measured:
Cytotoxicity, MTT assay = assay type: cell-based; settings: human, MRC-5 cells (normal embryonic lung cell line)
S. aureus ATCC 25923 = test: Antimicrobial activity, agar dilution method; assay type: cell-based; settings: Staphylococcus aureus, ATCC25923
Outline: (§1)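 Test compound in DMSO, mixed with Mueller–Hinton broth, two-fold serially diluted, and incorporated into MH agar at final 0.25–256 μg/mL. Agar with 0.5% DMSO served as reagent control. Organisms were grown overnight in MH broth at 37 °C, diluted in normal saline to 0.5 McFarland (1.5×10⁸ CFU/mL), and inoculated onto plates. Plates were incubated at 37 °C for 24–48 h, then MIC was recorded.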

[1] = system: S. Choleraesuis ATCC 10708; test: Antimicrobial activity, agar dilution method; assay type: cell-based; settings: Salmonella enterica, ATCC10708|CHOLERAESUIS
Outline: as §1

[2] = system: A. xylosoxidans ATCC 27061; test: Antimicrobial activity, agar dilution method; assay type: cell-based; settings: Achromobacter xylosoxidans, ATCC27061
Outline: as §1

S. Enteritidis = test: Antimicrobial activity, agar dilution method; assay type: cell-based; settings: Salmonella enterica
Outline: as §1

S. marcescens ATCC 8100 = test: Antimicrobial activity, agar dilution method; assay type: cell-based; settings: Serratia marcescens, ATCC8100
Outline: as §1

M. luteus ATCC 10240 = test: Antimicrobial activity, agar dilution method; assay type: cell-based; settings: Micrococcus luteus, ATCC10240
Outline: as §1

L. monocytogenes = test: Antimicrobial activity, agar dilution method; assay type: cell-based; settings: Listeria monocytogenes
Outline: as §1

B. subtilis ATCC 6633 = test: Antimicrobial activity, agar dilution method; assay type: cell-based; settings: Bacillus subtilis, ATCC6633
Outline: as §1

[3] = system: K. pneumoniae ATCC 700603; test: Antimicrobial activity, agar dilution method; assay type: cell-based; settings: Klebsiella pneumoniae, ATCC700603
Outline: as §1

[4] = system: S. putrefaciens ATCC 8071; test: Antimicrobial activity, agar dilution method; assay type: cell-based; settings: Shewanella putrefaciens, ATCC8071
Outline: as §1

P. aeruginosa ATCC 27853 = test: Antimicrobial activity, agar dilution method; assay type: cell-based, Pseudomonas aeruginosa; settings: Pseudomonas aeruginosa, ATCC27853
Outline: as §1

MRC-5 cell line = test: Cytotoxicity, MTT assay; assay type: cell-based; settings: MRC-5 normal cells, MTT
B. cereus = test: Antimicrobial activity, agar dilution method; assay type: cell-based; settings: Bacillus cereus
Outline: as §1

[5] = system: twenty-seven strains of microorganisms; assay type: cell-based
Outline: as §1

E. coli ATCC 25922 = test: Antimicrobial activity, agar dilution method; assay type: cell-based; settings: Escherichia coli, ATCC25922
Outline: as §1

[6] = system: C. diphtheriae NCTC 10356; test: Antimicrobial activity, agar dilution method; assay type: cell-based; settings: Corynebacterium diphtheriae, NCTC10356
Outline: as §1

S. aureus ATCC 29213 = test: Antimicrobial activity, agar dilution method; assay type: cell-based; settings: Staphylococcus aureus, ATCC29213
Outline: as §1

C. freundii = test: Antimicrobial activity, agar dilution method; assay type: cell-based; settings: Citrobacter freundii
Outline: as §1

A. hydrophila = test: Antimicrobial activity, agar dilution method; assay type: cell-based; settings: Aeromonas hydrophila
Outline: as §1

E. faecalis ATCC 33186 = test: Antimicrobial activity, agar dilution method; assay type: cell-based; settings: Enterococcus faecalis, ATCC33186
Outline: as §1

Gram-negative bacteria = test: Antimicrobial activity, agar dilution method, summarised over the group; assay type: cell-based
Outline: as §1

P. stutzeri ATCC 17587 = test: Antimicrobial activity, agar dilution method; assay type: cell-based, Pseudomonas stutzeri; settings: Stutzerimonas stutzeri, ATCC17587
Outline: as §1

[7] = system: S. Typhimurium ATCC 13311; test: Antimicrobial activity, agar dilution method; assay type: cell-based; settings: Salmonella enterica, ATCC13311|TYPHIMURIUM
Outline: as §1

S. cerevisiae ATCC 2601 = test: Antimicrobial activity, agar dilution method; assay type: cell-based; settings: Saccharomyces cerevisiae, ATCC2601
Outline: as §1

C. albicans ATCC 90028 = test: Antimicrobial activity, agar dilution method; assay type: cell-based; settings: Candida albicans, ATCC90028
Outline: as §1

M. morganii = test: Antimicrobial activity, agar dilution method; assay type: cell-based; settings: Morganella morganii
Outline: as §1

diploid fungi and yeast = test: Antimicrobial activity, agar dilution method, summarised over the group; assay type: cell-based, Candida albicans; settings: Saccharomyces cerevisiae, ATCC2601|ATCC90028
Outline: as §1

S. dysenteriae = test: Antimicrobial activity, agar dilution method; assay type: cell-based; settings: Shigella dysenteriae
Outline: as §1

E. faecalis ATCC 29212 = test: Antimicrobial activity, agar dilution method; assay type: cell-based; settings: Enterococcus faecalis, ATCC29212
Outline: as §1

[8] = system: S. epidermidis ATCC 12228; test: Antimicrobial activity, agar dilution method; assay type: cell-based; settings: Staphylococcus epidermidis, ATCC12228
Outline: as §1

P. shigelloides = test: Antimicrobial activity, agar dilution method; assay type: cell-based; settings: Plesiomonas shigelloides, P. shigelloides; agar dilution
[9] = Antioxidant activity, DPPH radical scavenging assay; assay type: biochemical
Outline: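 Sample solution (test compound, 1 mg/mL in DMSO) was mixed with 0.1 mM DPPH in methanol and kept 30 min in the dark. Absorbance was read at 517 nm. Radical scavenging activity (%) = [1 − Abs(sample)/Abs(control)] × 100. α-Tocopherol was the positive control.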

P. aeruginosa = settings: anti-biofilm agent; cited from earlier work
E. coli = settings: cited from earlier work

| SMILES | IC50 at 48 h (Cytotoxicity, MTT assay) [µM] | MIC (S. aureus ATCC 25923) [µM] | MIC [1] [µM] | MIC [2] [µM] | MIC (S. Enteritidis) [µM] | MIC (S. marcescens ATCC 8100) [µM] | MIC (M. luteus ATCC 10240) [µM] | MIC (L. monocytogenes) [µM] | MIC (B. subtilis ATCC 6633) [µM] | MIC [3] [µM] | MIC [4] [µM] | MIC (P. aeruginosa ATCC 27853) [µM] | MIC (B. cereus) [µM] | MIC (E. coli ATCC 25922) [µM] | MIC [6] [µM] | MIC (S. aureus ATCC 29213) [µM] | MIC (C. freundii) [µM] | MIC (A. hydrophila) [µM] | MIC (E. faecalis ATCC 33186) [µM] | MIC (Gram-negative bacteria) [µM] | other results |
| --- | --- | --- | --- | --- | --- | --- | --- | --- | --- | --- | --- | --- | --- | --- | --- | --- | --- | --- | --- | --- | --- |
| COc1cccc2c1C(=O)c1c(O)c3c(c(O)c1C2=O)C[C@@](O)(C(=O)CO)C[C@@H]3O[C@H]1C[C@H](N)[C@H](O)[C@H](C)O1 [Doxorubicin] | 0.62 ± 0.03 | – | – | – | – | – | – | – | – | – | – | – | – | – | – | – | – | – | – | – | – |
| Oc1c(I)cc(I)c2cccnc12 [Iodoquinol (7), iodoquinol] | – | 645 (≈ 256 µg/mL) | > 645 | > 645 | > 645 | > 645 | 322 (≈ 128 µg/mL) | 645 (≈ 256 µg/mL) | 80.6 (≈ 32 µg/mL) | > 645 | 645 (≈ 256 µg/mL) | > 645 | 645 (≈ 256 µg/mL) | > 645 | > 645 | 645 (≈ 256 µg/mL) | > 645 | 645 (≈ 256 µg/mL) | > 645 | ≥ 645 | cytotoxicity in words (MRC-5 cell line): non-cytotoxic; MIC ([5]; most of the bacterial strains / most of the tested microorganisms): ≥ 645 µM; MIC (P. stutzeri ATCC 17587): > 645 µM; MIC [7]: > 645 µM; MIC (S. cerevisiae ATCC 2601): > 645 µM; MIC (C. albicans ATCC 90028): 645 µM (≈ 256 µg/mL); MIC (M. morganii): > 645 µM; MIC (diploid fungi and yeast): ≥ 645 µM; MIC (S. dysenteriae): 645 µM (≈ 256 µg/mL); MIC (E. faecalis ATCC 29212): > 645 µM; MIC [8]: 645 µM (≈ 256 µg/mL); MIC (P. shigelloides): 645 µM (≈ 256 µg/mL) |
| O=[N+]([O-])c1ccc(O)c2ncccc12 [NQ (2), Nitroxoline] | 88.1 ± 2.11 | 42.1 (≈ 8 µg/mL) | 84.1 (≈ 16 µg/mL) | 21 (≈ 4 µg/mL) | 21 (≈ 4 µg/mL) | 21 (≈ 4 µg/mL) | 10.5 (≈ 2 µg/mL) | 42.1 (≈ 8 µg/mL) | 42.1 (≈ 8 µg/mL) | 84.1 (≈ 16 µg/mL) | 10.5 (≈ 2 µg/mL) | 84.1 (≈ 16 µg/mL) | 21 (≈ 4 µg/mL) | 21 (≈ 4 µg/mL) | 42.1 (≈ 8 µg/mL) | 42.1 (≈ 8 µg/mL) | 21 (≈ 4 µg/mL) | 5.26 (≈ 1 µg/mL) | 42.1 (≈ 8 µg/mL) | 5.26 to 84.1 (≈ 1 to 16 µg/mL) | MIC ([5]; both the Gram-positive and Gram-negative bacteria): 5.26 to 84.1 µM (≈ 1 to 16 µg/mL); antioxidant activity in words [9]: inactive antioxidants; MIC (P. aeruginosa): 84.14 to 168.28 µM; MIC (P. stutzeri ATCC 17587): 10.5 µM (≈ 2 µg/mL); MIC [7]: 21 µM (≈ 4 µg/mL); MIC (S. cerevisiae ATCC 2601): 42.1 µM (≈ 8 µg/mL); MIC (E. coli): 42.07 µM (≈ 8 µg/mL); MIC (C. albicans ATCC 90028): 42.1 µM (≈ 8 µg/mL); MIC (M. morganii): 42.1 µM (≈ 8 µg/mL); MIC (S. dysenteriae): 21 µM (≈ 4 µg/mL); MIC (E. faecalis ATCC 29212): 42.1 µM (≈ 8 µg/mL); MIC [8]: 42.1 µM (≈ 8 µg/mL); MIC (P. shigelloides): 42.1 µM (≈ 8 µg/mL) |
| Cc1c(C)c2c(c(C)c1O)CC[C@@](C)(CCC[C@H](C)CCC[C@H](C)CCCC(C)C)O2 [α-tocopherol, α-Tocopherol] | – | – | – | – | – | – | – | – | – | – | – | – | – | – | – | – | – | – | – | – | IC50 ([9]; read-out: RSA IC50, 30 min, 517 nm): 13.5 µM |

— paper PMC5689172 (Biochemistry and Biophysics Reports, 2016)
